Measured values from ChEMBL document CHEMBL4689842, “EUbOPEN Chemogenomics Library wave 1” (2021).
“And” between values parts separate entries of the source, which are not always exact repeats. Identical values can stand only once.

Tested on: Fibroblast
Experiment: Multiplex assay against human fibroblast
Format: toxicity, cell-based
Conditions: 10 µM, compound concentration 10 uM
Procedure, shortened: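 Tubulin, mitochondrial-mass and membrane-permeability phenotypes are per cents of healthy-nucleus cells. Cells were gated by CellPathfinder machine learning into Hoechst high-intensity objects or normal cells, normal cells into healthy, pyknosed or fragmented nuclei, and pyknosed cells into mitotic or apoptotic. Before that, live cells stained at seeding with Hoechst33342, BioTracker Green Microtubule Cytoskeleton Dye, MitoTracker Red and Annexin V Alexa Fluor 680 were imaged on a CQ1 microscope at 37°C and 5% CO2 after compound addition.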

SMILES: Cn1nc(C(=O)NCc2ccc(C(=O)O)cc2)cc1-c1ccc2[nH]ccc2c1 [BI 4395]
- Population Apoptotic (%) (12 h, replicate 1): 77% and 69%
- Population Fragmented Nuclei (%) (12 h, replicate 1): 29% and 28%
- Population Healthy Nuclei (%) (12 h, replicate 1): 57%
- Population Hoechst High Intensity Objects (%) (12 h, replicate 1): 12% and 19%
- Population Mitochondria Different-Phenotype (%) (12 h, replicate 1): 3% and 2%
- Population Mitotic Cells (%) (12 h, replicate 1): 22% and 30%
- Population Normal (%) (12 h, replicate 1): 87% and 80%
- Population Pyknosed Nuclei (%) (12 h, replicate 1): 13% and 14%
- Population Tubulin-Different-Phenotype (%) (12 h, replicate 1): 9% and 4%
- Total Cell Count (12 h, replicate 1): 190 and 199
- Population Apoptotic (%) (12 h, replicate 2): 42% and 100%
- Population Fragmented Nuclei (%) (12 h, replicate 2): 43% and 54%
- Population Healthy Nuclei (%) (12 h, replicate 2): 38% and 39%
- Population Hoechst High Intensity Objects (%) (12 h, replicate 2): 29% and 49%
- Population Membrane Permeable-Phenotype (%) (12 h, replicate 2): 26% and 9%
- Population Mitochondria Different-Phenotype (%) (12 h, replicate 2): 13% and 0%
- Population Normal (%) (12 h, replicate 2): 70% and 50%
- Total Cell Count (12 h, replicate 2): 55 and 104
- Population Apoptotic (%) (24 h, replicate 1): 71% and 69%
- Population Fragmented Nuclei (%) (24 h, replicate 1): 29% and 27%
- Population Healthy Nuclei (%) (24 h, replicate 1): 58% and 57%
- Population Hoechst High Intensity Objects (%) (24 h, replicate 1): 12% and 17%
- Population Membrane Permeable-Phenotype (%) (24 h, replicate 1): 9% and 5%
- Population Mitochondria Different-Phenotype (%) (24 h, replicate 1): 2% and 0%
- Population Mitotic Cells (%) (24 h, replicate 1): 28% and 30%
- Population Normal (%) (24 h, replicate 1): 87% and 82%
- Population Pyknosed Nuclei (%) (24 h, replicate 1): 14%
- Population Tubulin-Different-Phenotype (%) (24 h, replicate 1): 7% and 4%
- Total Cell Count (24 h, replicate 1): 202 and 211
- Population Fragmented Nuclei (%) (24 h, replicate 2): 75% and 51%
- Population Healthy Nuclei (%) (24 h, replicate 2): 25% and 37%
- Population Hoechst High Intensity Objects (%) (24 h, replicate 2): 44% and 38%
- Population Membrane Permeable-Phenotype (%) (24 h, replicate 2): 15%
- Population Mitochondria Different-Phenotype (%) (24 h, replicate 2): 15% and 7%
- Population Mitotic Cells (%) (24 h, replicate 2): 0%
- Population Normal (%) (24 h, replicate 2): 55% and 61%
- Population Pyknosed Nuclei (%) (24 h, replicate 2): 0% and 11%
- Population Tubulin-Different-Phenotype (%) (24 h, replicate 2): 15% and 38%
- Total Cell Count (24 h, replicate 2): 94 and 57
